Screening data deposited in PubChem BioAssay by several laboratories.
The entries come from a sample that favours hits as a whole.
Diaphorase act = diaphorase activation or chemical reduction counter-screen. Diaphorase/resazurin coupled assay, resorufin fluorescence, 16 min; active compounds read high; 1 = vehicle wells, 0 = NADH-free wells. activation factor at 20 µM. AID 1229. actives 0.005% (n = 190,000);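 active means diaphorase activity raised at least twofold by the compound at 20 µM; inactive means activation factor below 2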
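Test system: Clostridium kluyveri diaphorase, purified enzyme; input: enzyme 0.07 U/mL final; buffer or medium: 50 mM HEPES pH 7.4 with 4.542 mM MgCl2, 0.005% Tween 20; also added: 0.114 mM NADH and 0.1 mM resazurin, final amounts; schedule: 16 min enzyme reaction, ambient temperature; technique: fluorescence of resorufin, 544 nm excitation, 590 nm emission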
G6PDH counter = L. mesenteroides G6PDH inhibition counter-screen | AID 1020 | actives 0.12% (n = 200,000) | Purified L. mesenteroides G6PDH, diaphorase/resazurin coupled fluorescence, 45 min | inhibition, % at 5 µM
L major viab = Leishmania major promastigote growth inhibition; Leishmania major promastigotes, resazurin fluorescence viability; AID 1063; actives 9% (n = 200,000); inhibition, % at 10 µM;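 further: promastigotes grown with compound for 44 hours at 28 °C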
Diaph inh CS = diaphorase inhibition or chemical oxidation counter-screen; diaphorase resazurin-to-resorufin fluorescence, NADH, 16 min; bacterial (C. kluyveri) enzyme, not human; inhibition, % at 20 µM; actives 0.69% (n = 190,000); AID 1217;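 active means primary screen inhibition at 20 µM above a set limit, cut at about 50% in these data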;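 further: plate controls were DMSO with full reaction for no effect and wells lacking NADH for full effect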
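Assay system – diaphorase enzyme from Clostridium kluyveri · Amount – diaphorase 0.14 U/mL (working solution) · Times – reaction incubation of 16 min at room temperature · Controls – No-NADH positive control and DMSO neutral control · Signal – resorufin fluorescence 544/590 nm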
PfGluPho inh = PfG6PD (Plasmodium falciparum) enzyme inhibition; PfGluPho enzyme, NADPH resazurin-diaphorase fluorescence; inhibition, % at 20 µM; actives 0.78% (n = 350,000);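 active means inhibition reaching at least a set limit at 20 µM in the primary screen, cut at about 59% in these data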;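 further: 0% = DMSO wells with substrate and 100% = DMSO wells lacking glucose-6-phosphate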
Redox H2O2 prof = compounds producing H2O2 with reducing agent – biochemical, NIH compound library profiling, artefact control for MLSCN library redox annotation, primary screen | actives 0.03% (n = 200,000) | activation, % at 10 µM | DTT-dependent redox cycling H2O2, phenol red/HRP absorbance; 100% = 100 µM peroxide control, 0% = buffer;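 active means activation of at least 50% relative to the plate's high and low controls in the primary single-dose screen; inactive means activation below 50%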;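 further: compound incubated with DTT at 0.8 mM final as the reducing agent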
The depositor's hits bear a star; . = no result given. Unless noted, no stated cut-off is given here; in the data, active means inhibition above about 50%; inactive means the rest.

SMILES	Diaphorase act	G6PDH counter	L major viab	Diaph inh CS	PfGluPho inh	Redox H2O2 prof
CCN(CC)S(=O)(=O)c1ccc(N(C)C)c(NC(=O)C2CCCC2)c1	.	.	.	.	-39	.
Brc1ccc(Nc2nc(-c3cccnc3)cs2)cc1	1	-5	26	-1	48	0
CCOc1ccc(S(=O)(=O)N2CCN(Cc3ccc4c(c3)OCO4)CC2)cc1C	.	.	.	.	32	.
CC1(C)NC(=O)N(CC(=O)OCC(=O)Nc2cccc(S(N)(=O)=O)c2)C1=O	1	5	-5	-1	-2	-1
CCOC(=O)c1cnc2ccc(OC)cc2c1NCc1ccccc1	0.9	-22	69*	12	26	0
CCOc1ccc(OCCOCCOc2c(Cl)cccc2Cl)cc1	.	.	60*	.	9	3
CCNc1nc(NC(C)C)nc(N(C#N)CCOc2ccc(Cl)cc2Cl)n1	0.7	5	97*	33	9	1
COc1cc2ncnc(NCCCN3CCOCC3)c2cc1OC	.	.	.	.	-2	.
CCCC1OC(c2cc3c(cc2Cl)OCO3)OCC1CC (stereo not drawn)	.	.	.	.	4	.
CCn1c(SCC(=O)Nc2cc(C)on2)nnc1-c1ccc(S(=O)(=O)N2CCCC2)cc1	0.8	1	69*	17	7	0
COc1cccc(C(c2nnnn2Cc2ccco2)N2CCN(c3cccc(C)c3C)CC2)c1OC (stereo not drawn)	0.7	2	58*	27	28	5
c1ccc(Nc2nc(-c3ccncc3)cs2)cc1	0.9	4	7	9	-11	1
O=C(CSc1nc2c(cnn2-c2ccccc2)c(=O)[nH]1)N1N=C(c2cccs2)CC1c1ccc(F)cc1 (stereo not drawn)	0.7	10	69*	32	-19	1
COc1ccc(NS(=O)(=O)c2cccc(NC(=O)c3cnccn3)c2)cc1Br	1	1	100*	4	6	-1
Cc1ccc(C)c(N2CCN(C(=O)c3ccc(NS(=O)(=O)c4c(C)noc4C)cc3)CC2)c1	0.8	8	93*	18	-2	2
CCN1CCN(c2nc(N)c([N+](=O)[O-])c(Nc3ccc(C)c(C)c3)n2)CC1	1	-4	60*	-2	15	0
CN(C)C=Nc1c(Br)cc(Br)c2nonc12	0.4	44	-1	62*	31	2
COc1ccc(C(C)C)cc1S(=O)(=O)NC1CCCC1	.	.	.	.	2	.
Cc1cc(C(=O)OCC(=O)N2CCc3ccccc32)ccc1[N+](=O)[O-]	.	.	.	.	-2	.
Cc1cc(N)n(-c2ccc(S(N)(=O)=O)cc2[N+](=O)[O-])n1	1	0	-12	3	17	-3
CC[C@]1(C(=O)OC)[C@H]2C(=O)N(C)C(=O)[C@H]2[C@H]2CN=C(SCc3ccc(C)cc3)N21	.	.	.	.	12	.
Cc1[nH][nH]c(=O)c1C=NCc1cccs1	0.9	5	-9	10	24	-2
S=C(NCCCc1ccccc1)Nc1ccc(Cl)cc1	0.7	-8	90*	28	16	0
FC(F)(F)c1cnc(NNC(=S)Nc2cccnc2)c(Cl)c1	1	5	-1	-4	15	0
CCN(CC)S(=O)(=O)c1ccc2c(c1)nc(CCC(=O)OCC(=O)Nc1cc(OC)cc(OC)c1)n2C	0.8	-8	64*	18	-9	-1
SMILES	Diaphorase act	G6PDH counter	L major viab	Diaph inh CS	PfGluPho inh	Redox H2O2 prof
COc1ccc(C(=O)Nc2ccccc2C(=O)O)cc1NC(=O)C(c1ccccc1)c1ccccc1	.	.	.	.	15	.
Cc1cc(N/N=C/c2ccc(O)c(C)c2O)nc(-c2ccccc2O)n1	0.9	6	93*	12	17	0
COc1ccccc1C(=O)Nc1ccc(S(=O)(=O)N2CCCCC2)cc1	.	.	.	.	0	.
CS(=O)(=O)N1CCN(c2ccccc2NC(=O)c2ccc([N+](=O)[O-])o2)CC1	0.8	1	100*	16	17	-1
CC1CCCCN1C(=O)CCS(=O)(=O)c1cccc2nonc12 (stereo not drawn)	1	0	0	5	-17	-2
CC(=O)/C=C/c1ccc2ccccc2n1	0.9	2	100*	13	3	3
O=c1c2cc([N+](=O)[O-])cc([N+](=O)[O-])c2[nH]n1-c1ccccc1	.	.	.	.	0	.
COc1c(C)cccc1C(=O)NC(=S)Nc1cccc2nsnc12	0.3	10	-4	66*	20	0
CCCCOc1ccc(CSCCN=C(N)N)cc1	0.9	14	97*	10	5	0
Cc1cccc(CSc2nc3sc(C)c(C)c3c(=O)n2Cc2ccco2)c1	0.9	-3	7	14	-5	3
COC1CCN(C(=O)c2ccc(OC3CCN(Cc4ccccn4)CC3)cc2)CC1	0.9	9	-3	7	0	1
CCn1c(SCc2ccccc2)nnc1C1CCN(S(=O)(=O)c2ccc(OC)cc2)CC1	1	12	91*	-3	2	2
Clc1ccc(CNCCC2=CCCCC2)cc1	0.8	4	90*	17	4	0
Cc1ccc2c(c1)[nH]c1c(=O)n(Cc3ccco3)cnc12	.	.	.	.	-1	.
Cc1c(C(C)C[C@H](C)O)oc(=O)c2c1Oc1c(C)c(C(C)C[C@H](C)O)oc(=O)c1C2 (stereo partly drawn)	.	.	.	.	-15	.
CCOC(=O)c1sc(NC(=O)c2cc(-c3ccc(C)cc3)nc3ccccc23)c(C#N)c1C	0.8	-8	-2	21	55	-7
C=CC(=O)N1C/C(=C/c2ccccc2)C(=O)/C(=C\c2ccccc2)C1	.	.	.	.	33	.
Cc1ccc2nc(NC(=O)C(NS(=O)(=O)c3cccc4nsnc34)C(C)C)sc2c1 (stereo not drawn)	0.8	3	96*	16	8	0
Cc1cc(OCCN2CCOCC2)ccc1Cl	.	.	.	.	-4	.
CCC(=O)NC(c1cccs1)c1cc([N+](=O)[O-])c2cccnc2c1O (stereo not drawn)	0.7	38	8	31	34	0
C=CCCC(=O)NC1CC(C)(C)Cc2c1cnn2-c1ccc(OC)cc1 (stereo not drawn)	.	.	.	.	-15	.
Cc1nn(C)c(C)c1S(=O)(=O)N1CCC(C(=O)NCCC2=CCCCC2)CC1	1	-3	4	-5	3	0
